Results of several laboratories.
Each line is one published result; the experiments were not run side by side.
Target: Calcium/calmodulin-dependent protein kinase type IV (CAMK4, Homo sapiens, UniProt Q16566)
Residues used in one study (Q16566 1-473): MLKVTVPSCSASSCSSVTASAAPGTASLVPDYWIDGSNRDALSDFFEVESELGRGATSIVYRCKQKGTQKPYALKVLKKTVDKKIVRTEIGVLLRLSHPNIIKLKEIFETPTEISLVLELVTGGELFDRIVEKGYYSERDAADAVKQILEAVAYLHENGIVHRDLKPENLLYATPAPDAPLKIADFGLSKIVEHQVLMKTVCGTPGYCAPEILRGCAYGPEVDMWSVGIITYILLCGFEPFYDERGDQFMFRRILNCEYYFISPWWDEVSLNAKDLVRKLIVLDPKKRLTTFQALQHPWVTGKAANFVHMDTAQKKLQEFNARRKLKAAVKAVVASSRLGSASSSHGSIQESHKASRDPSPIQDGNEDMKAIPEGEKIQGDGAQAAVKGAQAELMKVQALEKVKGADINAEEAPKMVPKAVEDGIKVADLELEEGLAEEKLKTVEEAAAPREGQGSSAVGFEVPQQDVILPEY

| SMILES | test | conditions | measurement | result |
| --- | --- | --- | --- | --- |
| COc1cc2c(Nc3ccc(Br)cc3F)ncnc2cc1OCC1CCN(C)CC1 | cell-free assay | 0.5 µM | remaining signal | 101% |
| COc1cccc(CNC(=O)c2nc3scc(COCc4ccc(C(=O)O)cc4)c3c(=O)[nH]2)c1 | cell-free assay, competition with immobilised ligand | 1 µM | remaining binding | 100% |
| Cc1ccc(NC(=O)c2ccc(CN3CCN(C)CC3)cc2)cc1Nc1nc(-c2cccnc2)cs1 | cell-free assay | 0.5 µM | remaining signal | 98.6% |
| Cn1c2c(c3ccc(Cl)c(Cl)c31)C(C#N)C1(CCCCC1)NC2=O (racemic) | thermal stability, DSF | 10 µM | ΔTm | 0.7 °C |
| CN(C)C1CCN(CC#Cc2nn(C3CCCC3)c3nc(NCc4ccccc4)ncc23)C1 (centres unmarked) | enzyme activity, inhibitor, FRET | 1 µM | inhibition | 7% |
| CCc1ccccc1C(=O)Nc1n[nH]c2c(C)c(F)c(C3C(C#N)=C(C)N(C)C(C)=C3C#N)cc12 | cell-free assay, competition with immobilised ligand | 1 µM | remaining binding | 56% |
| CCN(CC)c1ccc(C2=NNC(=O)CC2C)cc1[N+](=O)[O-] (centres unmarked) | enzyme activity, inhibitor | 10 µM | remaining activity | 102% |
| Cc1sc(C(=O)NC2COC2)cc1-n1cc(NC(=O)Nc2c(F)cccc2Cl)cn1 | enzyme activity, inhibitor | 10 µM | remaining activity | 98.5% |
| COc1cc(Cl)c(C(=O)N[C@@H](CN[C@H]2CC[C@@H](N)CC2)Cc2ccc(C#N)cc2)cc1-c1ccc(CN[C@H](C)c2ccc(C)cc2)o1 | enzyme activity, inhibitor | 1 µM | remaining activity | 92% |
| CCN(CC)CCNC(=O)c1c(C)[nH]c(/C=C2\C(=O)Nc3ccc(F)cc32)c1C | enzyme activity, inhibitor | 0.3 µM | inhibition | 22% |
| CC1(C)NC(=O)c2[nH]c3c(Cl)c(Cl)ccc3c2C1C#N (centres unmarked) | thermal stability, DSF | 10 µM | ΔTm | -0.1 °C |
| CN([C@@H]1CCc2c(CC(=O)O)c3ccccc3n2C1)S(=O)(=O)c1ccc(F)cc1 | cell-free assay, competition with immobilised ligand | 1 µM | remaining binding | 85% |
| Cc1ncc([N+](=O)[O-])n1C(=NO)c1ccccc1C(F)(F)F | enzyme activity, inhibitor | 10 µM | inhibition | 27.6% |
| O=C(NS(=O)(=O)c1ccc(NCC2CCOCC2)c([N+](=O)[O-])c1)c1ccc(N2CCN(Cc3ccc(C(F)(F)F)cc3-c3ccc(Cl)cc3)CC2)cc1Oc1cnc2[nH]ccc2c1 | cell-free assay, competition with immobilised ligand | 1 µM | remaining binding | 100% |
| Cc1cnc(NC2CCOCC2)nc1-n1cnc(C(=O)NC(CN)c2cc(F)cc(Cl)c2)c1 (centres unmarked) | enzyme activity, inhibitor, radiometric | 1 µM | remaining activity | 49% |
| Cn1c2c(c3ccc(Cl)c(Cl)c31)C(C#N)C1(CCNCC1)NC2=O (racemic) | thermal stability, DSF | 10 µM | ΔTm | -0.1 °C |

| SMILES | test | conditions | measurement | result |
| --- | --- | --- | --- | --- |
| CC(C)c1ccc(NC(=O)c2cccs2)c(-c2nc3ccccc3[nH]c2=O)c1 | enzyme activity, inhibitor | 1 µM | activity vs control | 116% |
| CNC(=O)c1cc(Oc2ccc(NC(=O)Nc3ccc(Cl)c(C(F)(F)F)c3)cc2)ccn1 | enzyme activity, inhibitor | 0.3 µM | inhibition | -4% |
| Cn1c2c(Cl)c(Cl)ccc2c2cn[nH]c(=O)c21 | thermal stability, DSF | 10 µM | ΔTm | 0.1 °C |
| CC(=O)c1c(NS(C)(=O)=O)c2cc(-c3ccc(Cl)cc3)c(-c3ccc(Cl)cc3Cl)nc2n(C)c1=O | cell-free assay, competition with immobilised ligand | 1 µM | remaining binding | 100% |
| N#CCCc1ccc2c(c1)-c1[nH]c3ccc([N+](=O)[O-])cc3c1CC(=O)N2 | cell-free assay | 0.5 µM | remaining signal | 98.4% |
| Cn1c2c(Cl)c(Cl)ccc2c2cc[nH]c(=O)c21 | thermal stability, DSF | 10 µM | ΔTm | 0.4 °C |
| COc1cc2ncnc(Nc3ccc(Oc4ccccc4)cc3C)c2cc1OC | enzyme activity, inhibitor | 1 µM | inhibition | -20% |
| CC1=C(C#N)C(c2ccc3c(c2)c(NC(=O)c2ccccc2C)nn3C)C(C#N)=C(C)N1 | cell-free assay, competition with immobilised ligand | 1 µM | remaining binding | 70% |
| Cc1ccc(NC(=O)c2ccc(C)c(C(F)(F)F)c2)cc1C#Cc1nn(C2CCC(O)CC2)c2ncnc(N)c12 (centres unmarked) | cell-free assay | 10 µM | remaining signal | 93% |
| CC/C(=N\NC(=O)NCc1cccc(O)c1)c1ccc(O)c(C)c1O | enzyme activity, inhibitor | 0.1 µM | inhibition | 1.3% |
| Cc1nccc(COC(=O)N2C[C@@H]3[C@@H](CNC(=O)c4ccc5[nH]nnc5c4)[C@@H]3C2)n1 | cell-free assay, competition with immobilised ligand | 1 µM | remaining binding | 95% |
| O=C(Nc1cnn(-c2csc(C(=O)NC3COC3)c2)c1)Nc1ccccc1Cl | enzyme activity, inhibitor | 5 µM | remaining activity | 114% |
| Clc1ccc(Nc2nnc(Cc3ccncc3)c3ccccc23)cc1 | cell-free assay | 0.5 µM | remaining signal | 93.4% |
| O=C(O)c1cc(-c2ccc(C3CCNCC3)cc2)c2ccc(-c3ccc(C(F)(F)F)cc3)cc2c1 | cell-free assay, competition with immobilised ligand | 1 µM | remaining binding | 100% |
| Oc1cccc(-c2nc(N3CCOCC3)c3oc4ncccc4c3n2)c1 | cell-free assay | 0.5 µM | remaining signal | 103% |
| Cn1c2c(c3ccc(Cl)c(Cl)c31)C(C#N)C1(CCN(C(=O)OC(C)(C)C)CC1)NC2=O (racemic) | thermal stability, DSF | 10 µM | ΔTm | -0.3 °C |
